Assay results published in article PMC10172704 (Poultry Science, 2023).
Ends that are not written are not given here.

How the values were obtained:
Assay in all cases: Microdilution broth MIC/MBC
Settings in all cases: synthesized identified peptides
[1] = system: B. cereus DMST 5040; format: cell-based, Bacillus cereus
Method in brief: (§1)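 Broth microdilution per CLSI guideline, modified. Strains grown 18 h on tryptic soy agar, adjusted to 0.5 McFarland, then diluted in 0.85% NaCl to about 5 × 10^5 CFU/mL final. Suspension mixed with test compound in microplate wells and incubated 37°C, 18 h. Growth inhibition read at 600 nm. Positive control: 20 µg/mL kanamycin. Experiments done 3 times.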

[2] = system: E. coli TISTR 780; format: cell-based
Method in brief: as §1

[3] = system: S. aureus ATCC 29213; format: cell-based, Staphylococcus aureus
Method in brief: as §1

[4] = system: S. Typhimurium TISTR 292; format: cell-based, Salmonella typhimurium
Method in brief: as §1

Row | Sequence | MIC [1] [mM] | MIC [2] [mM] | MIC [3] [mM] | MIC [4] [mM]
1 | HAAHTTGLGGPF [HAAHTTGLGGPF] | >4 | >4 | >4 | >4
2 | VTLKVPGVTL [VTLKVPGVTL] | >4 | >4 | >4 | >4
3 | KGGDLGLFEPTL [KGGDLGLFEPTL] | 2 | >4 | 2 | 2
4 | KVLPLPFGGRSPGGGA [KVLPLPFGGRSPGGGA] | >4 | >4 | >4 | >4
5 | CASALLGA [CASALLGA] | 4 | >4 | 4 | 4
